Data set [1] in a line: Partition coefficient (logP). To be noted: octanol/water. Format: physicochemical.
The nature of data set [2]: pKa value was determined. Format: physicochemical. Put shortly:
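The starting phenols' pKa was measured spectroscopically from the change in phenolic UV absorption under acidic (pH 2), pH 9 and basic (pH 11) conditions.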

Data set [3] has as its target T1, Steryl-sulfatase (Homo sapiens) (UniProt P08842).
T1 sequence (whole entry): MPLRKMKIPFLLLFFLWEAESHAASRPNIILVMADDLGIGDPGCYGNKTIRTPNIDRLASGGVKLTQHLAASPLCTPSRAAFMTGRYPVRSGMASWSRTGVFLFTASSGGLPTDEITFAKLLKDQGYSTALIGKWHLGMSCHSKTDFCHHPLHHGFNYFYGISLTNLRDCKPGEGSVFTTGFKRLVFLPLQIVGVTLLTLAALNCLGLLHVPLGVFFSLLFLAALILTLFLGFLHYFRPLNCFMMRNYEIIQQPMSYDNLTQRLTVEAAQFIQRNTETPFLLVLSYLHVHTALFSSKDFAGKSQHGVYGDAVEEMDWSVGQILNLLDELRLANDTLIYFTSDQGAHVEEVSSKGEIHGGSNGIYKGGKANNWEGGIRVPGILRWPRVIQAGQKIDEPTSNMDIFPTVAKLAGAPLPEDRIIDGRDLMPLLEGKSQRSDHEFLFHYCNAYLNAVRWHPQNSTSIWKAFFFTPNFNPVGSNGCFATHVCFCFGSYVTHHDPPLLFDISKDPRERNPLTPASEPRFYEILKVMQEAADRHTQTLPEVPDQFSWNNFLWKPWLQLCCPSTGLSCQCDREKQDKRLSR
To be noted: 0.25 uM.

In data set [4] the target is T1, Steryl-sulfatase (Homo sapiens). Description: Inhibitory activity against estrone sulfatase at 20 uM (initial screening). Put shortly:
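Placental microsomes, diluted to 115 µg/mL in 0.05 M Tris-HCl pH 7.2 and pre-warmed 5 min at 37 °C, incubated 20 min at 37 °C with ³H-estrone sulfate (20 µM/tube, 300,000 dpm). Inhibitors were added in ethanol, then dried under nitrogen. Toluene quench, then toluene-phase radioactivity counted by scintillation. Triplicates, uninhibited controls, boiled-microsome blanks.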

Another data set has as its target T2, Steryl-sulfatase (Homo sapiens, UniProt P08842).
T2 sequence (P08842 whole entry): T1 sequence (whole entry)
Description: Inhibition of estrone sulfatase.

The term logP denotes the decadic logarithm of the partition coefficient of the neutral form, usually between octanol and water. A low value points to lower lipophilicity. The pKa is the negative logarithm of the acid dissociation constant. Usually inhibition stands for the change of the read-out against control, counted positive when it falls. The term IC50 denotes the midpoint of a concentration-inhibition curve. High values mean lower potency, low ones higher potency.

`CCOC(=O)c1ccc(OS(N)(=O)=O)cc1` returned a logP in data set [1] of 1.84.

Regarding `NS(=O)(=O)Oc1ccc2c3c(c(=O)oc2c1)CCCCC3` [IROSUSTAT], the logP in data set [1] amounted to 2.65. The same molecule displayed a pKa in data set [2] of 8.27. Further, the inhibition in data set [3] worked out at 56%.

The molecule `COC(=O)c1ccc(OS(N)(=O)=O)cc1` showed a logP in data set [1] of 1.49.

As for `C[C@]12CC[C@@H]3c4ccc(OS(N)(=O)=O)cc4CCC3[C@@H]1CCC2=O` (single isomer, unassigned) [EMATE], the logP in data set [1] stood at 3.8. In data set [2], this molecule registered a pKa of 8.37.

For the molecule `NS(=O)(=O)Oc1ccc(C(=O)OC2CCCCC2)cc1`, in data set [1], the log partition coefficient (logP) came out at 3.08. In data set [2], this molecule had a pKa of 8.81. In addition, in data set [4], the inhibition was 84%. The molecule further showed a concentration for half-maximal inhibition (IC50) at Steryl-sulfatase of 1700 nM.

Molecule `CCCCCCOC(=O)c1ccc(OS(N)(=O)=O)cc1` came in with a lipophilicity (logP) in data set [1] of 3.49.

As for `CCCCCCCCCCOC(=O)c1ccc(OS(N)(=O)=O)cc1`, in data set [1], the logP stood at 5.08. Moreover, in data set [2], the pKa amounted to 8.09.

With `CCCCCCCCCOC(=O)c1ccc(OS(N)(=O)=O)cc1`, the logP in data set [1] was 4.68. Further, in data set [2], the pKa is 8.39.

For the molecule `CCCCOC(=O)c1ccc(OS(N)(=O)=O)cc1`, the log partition coefficient (logP) in data set [1] turned out to be 2.7.

Regarding `Cc1cc(=O)oc2cc(OS(N)(=O)=O)ccc12`, in data set [1], the logP stood at 1.6. This molecule had a pKa in data set [2] of 8. On Steryl-sulfatase, the IC50 was 13800 nM.

As for `NS(=O)(=O)Oc1ccc(C(=O)OC2CCCCCCC2)cc1`, the lipophilicity (logP) in data set [1] was 3.87. This molecule also came in with a pKa in data set [2] of 8.09. Further, the inhibition in data set [4] worked out at 82%. Also, the IC50 against Steryl-sulfatase was determined as 170 nM.

With `NS(=O)(=O)Oc1ccc(C(=O)OC2CCCC2)cc1`, the logP in data set [1] is 2.68. Besides, the pKa in data set [2] worked out at 8.73. This molecule also came in with an inhibition in data set [4] of 62%. Also, at Steryl-sulfatase, the IC50 turned out to be 9300 nM.

As to `CCCCCOC(=O)c1ccc(OS(N)(=O)=O)cc1`, the logP in data set [1] was found to be 3.1.

Turning to `NS(=O)(=O)Oc1ccc(C(=O)OC2CCCCCC2)cc1`, the logP in data set [1] turned out to be 3.47. In data set [2], this molecule came in with a pKa of 8.88. The inhibition in data set [4] came out at 87%. The same molecule yielded an IC50 against Steryl-sulfatase of 500 nM.

Consider `CCCOC(=O)c1ccc(OS(N)(=O)=O)cc1`, for which the logP in data set [1] came to 2.3.

On to `CCCCCCCCOC(=O)c1ccc(OS(N)(=O)=O)cc1`, for which the logP in data set [1] was 4.29. In addition, the pKa in data set [2] stood at 8.09.

For the molecule `CCCCCCCOC(=O)c1ccc(OS(N)(=O)=O)cc1`, in data set [1], the logP amounted to 3.89.

Values taken from ChEMBL document CHEMBL1147419, “Inhibition of estrone sulfatase (ES) by alkyl and cycloalkyl ester derivatives of 4-[(aminosulfonyl)oxy] benzoic acid” (Bioorg Med Chem Lett, 2004).
